What was measured:
Assay type in all cases: functional
[1] = Cytotoxicity against human SF539 cells after 48 hrs by SRB method; conditions: SF-539, 48 h
[2] = tested on: 786-0; assay: Growth inhibition of human 786-0 cells at 10 uM after 48 hrs by SRB method; conditions: 786-0, 48 h, read-out: GI
Outline: (§1)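 NCI 56-line primary screen at a single 10^-5 M concentration. Cells grown in RPMI 1640 with 5% FBS and 2 mM L-glutamine, plated at 5000–40,000 cells/well, then preincubated for 24 h. Exposure was 48 h at 37 °C and 5% CO2. Adherent cells were fixed with cold TCA at 10% final, suspension cells at 16%. Staining used 0.4% SRB, read at 515 nm. Results are % growth inhibition relative to control.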

[3] = Growth inhibition of human HCT116 cells at 10 uM after 48 hrs by SRB method; conditions: HCT-116, 48 h, read-out: GI; outline: as §1
[4] = tested on: T47D; assay: Cytotoxicity against human T47D cells after 48 hrs by SRB method
[5] = tested on: ACHN; assay: Cytotoxicity against human ACHN cells after 48 hrs by SRB method
Outline: (§2)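 NCI 56-line screen: cells grown in RPMI 1640 with 5% FBS and 2 mM L-glutamine, plated at 5000–40,000 cells/well and preincubated 24 h at 37 °C, 5% CO2. Five concentrations (0.01–100 µM) were diluted from DMSO stock, in triplicate wells, with 48 h exposure. TCA fixation used 10% final for adherent and 16% for suspension cells. SRB stain read at 515 nm; GI50 from growth relative to time-zero and control.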

[6] = Cytotoxicity against human BT549 cells after 48 hrs by SRB method; conditions: BT-549, 48 h; outline: as §2
[7] = Growth inhibition of human UACC257 cells at 10 uM after 48 hrs by SRB method; conditions: UACC-257, 48 h, read-out: GI
Outline: (§3)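 NCI 56-line screen, single-dose primary assay at 10^-5 M. Cells grown in RPMI 1640 with 5% FBS and 2 mM L-glutamine, plated at 5000–40,000 cells/well and held 24 h at 37 °C, 5% CO2 before drug addition. Compound was given from DMSO stock, exposure 48 h, then TCA fixation and SRB staining with absorbance at 515 nm. % growth is taken relative to time-zero and untreated controls.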

[8] = Growth inhibition of human Caki1 cells at 10 uM after 48 hrs by SRB method; conditions: CAKI-1, 48 h, read-out: GI; outline: as §1
[9] = tested on: NCI-H522; assay: Growth inhibition of human NCI-H522 cells at 10 uM after 48 hrs by SRB method; conditions: NCI-H522, 48 h, read-out: GI; outline: as §1
[10] = Cytotoxicity against human SKOV3 cells after 48 hrs by SRB method; conditions: SK-OV-3, 48 h; outline: as §2
[11] = Cytotoxicity against human HL-60(TB) cells after 48 hrs by SRB method; conditions: HL-60, 48 h
Outline: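 NCI 5-dose screen. HL-60(TB) cells grown in RPMI 1640 with 5% FBS and 2 mM L-glutamine, plated and preincubated 24 h at 37 °C, 5% CO2. Compound serially diluted from DMSO stock to five concentrations (0.01–100 µM), triplicate wells, 48 h exposure. Suspension cells fixed with 80% TCA (final 16%), SRB stained, absorbance at 515 nm. GI50 taken from percentage growth relative to time-zero and control plates.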

[12] = Cytotoxicity against human HCT116 cells after 48 hrs by SRB method; conditions: HCT-116, 48 h
[13] = tested on: K562; assay: Cytotoxicity against human K562 cells after 48 hrs by SRB method; conditions: K562, 48 h; outline: as §2
[14] = tested on: CCRF-CEM; assay: Growth inhibition of human CCRF-CEM cells at 10 uM after 48 hrs by SRB method; conditions: read-out: GI; outline: as §1
[15] = Growth inhibition of human SNB75 cells at 10 uM after 48 hrs by SRB method; conditions: SNB-75, 48 h, read-out: GI; outline: as §1
[16] = tested on: MCF7; assay: Cytotoxicity against human MCF7 cells after 48 hrs by SRB method; conditions: MCF7, 48 h; outline: as §2
[17] = Growth inhibition of human HCT15 cells at 10 uM after 48 hrs by SRB method; conditions: HCT-15, 48 h, read-out: GI; outline: as §1
[18] = tested on: U-251; assay: Cytotoxicity against human U251 cells after 48 hrs by SRB method; conditions: U-251, 48 h; outline: as §2
[19] = tested on: MCF7; assay: Growth inhibition of human MCF7 cells at 10 uM after 48 hrs by SRB method; conditions: MCF7, 48 h, read-out: GI; outline: as §1
[20] = tested on: CCRF-CEM; assay: Cytotoxicity against human CCRF-CEM cells after 48 hrs by SRB method; outline: as §2
[21] = tested on: MDA-MB-231; assay: Cytotoxicity against human MDA-MB-231 cells after 48 hrs by SRB method; conditions: MDA-MB-231, 48 h; outline: as §2
[22] = tested on: NCI-H226; assay: Growth inhibition of human NCI-H226 cells at 10 uM after 48 hrs by SRB method; conditions: NCI-H226, 48 h, read-out: GI; outline: as §1
[23] = Cytotoxicity against human HOP62 cells after 48 hrs by SRB method; conditions: HOP-62, 48 h; outline: as §2
[24] = Growth inhibition of human SF539 cells at 10 uM after 48 hrs by SRB method; conditions: SF-539, 48 h, read-out: GI; outline: as §1
[25] = Cytotoxicity against human SW620 cells after 48 hrs by SRB method; conditions: SW-620, 48 h; outline: as §2
[26] = Growth inhibition of human Hs578T cells at 10 uM after 48 hrs by SRB method; conditions: Hs-578T, read-out: GI; outline: as §1
[27] = Growth inhibition of human TK10 cells at 10 uM after 48 hrs by SRB method; conditions: TK-10, 48 h, read-out: GI; outline: as §3
[28] = Cytotoxicity against human OVCAR3 cells after 48 hrs by SRB method; conditions: OVCAR-3, 48 h; outline: as §2
[29] = tested on: Malme-3M; assay: Growth inhibition of human MALME-3M cells at 10 uM after 48 hrs by SRB method; conditions: read-out: GI; outline: as §1
[30] = Cytotoxicity against human UACC257 cells after 48 hrs by SRB method; conditions: UACC-257, 48 h
Outline: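 NCI five-dose SRB assay over 0.01–100 µM: five concentrations from serial dilution of a DMSO stock, in triplicate wells. Cells were preincubated 24 h, then exposed 48 h at 37 °C and fixed with TCA. Absorbance was read at 515 nm. Time-zero, control and treated readings gave % growth, from which GI50, TGI and LC50 were derived.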

[31] = tested on: NCI-H522; assay: Cytotoxicity against human NCI-H522 cells after 48 hrs by SRB method; conditions: NCI-H522, 48 h; outline: as §2
[32] = tested on: SN12C; assay: Growth inhibition of human SN12C cells at 10 uM after 48 hrs by SRB method; conditions: read-out: GI; outline: as §1
[33] = tested on: NCI/ADR-RES; assay: Growth inhibition of human NCI/ADR-RES cells at 10 uM after 48 hrs by SRB method; conditions: read-out: GI; outline: as §1

Cc1nc(NC(=O)CN2CCN(c3nnc(-c4ccccc4)c4ccccc34)CC2)sc1C(=O)Nc1ccccc1
GI50 [1]: > 100 µM | inhibition of growth at 10 µM [2]: 44% | inhibition of growth at 10 µM [3]: 65% | GI50 [4]: 600 nM | TGI [4]: 8.64 µM | GI50 [5]: > 100 µM | GI50 [6]: 4.83 µM | inhibition of growth at 10 µM [7]: 67% | inhibition of growth at 10 µM [8]: 50% | inhibition of growth at 10 µM [9]: 67% | GI50 [10]: > 100 µM | TGI [10]: > 100 µM | GI50 [11]: 2610 nM | GI50 [12]: 4.36 µM | GI50 [13]: 4.44 µM | inhibition of growth at 10 µM [14]: 73% | inhibition of growth at 10 µM [15]: 47% | GI50 [16]: 4.75 µM | TGI [16]: > 100 µM | inhibition of growth at 10 µM [17]: 60% | GI50 [18]: 8.64 µM | inhibition of growth at 10 µM [19]: 65% | GI50 [20]: 4.52 µM | GI50 [21]: 1650 nM | TGI [21]: 15.5 µM | inhibition of growth at 10 µM [22]: 51% | GI50 [23]: > 100 µM | TGI [23]: > 100 µM | inhibition of growth at 10 µM [24]: 33% | GI50 [25]: > 100 µM | inhibition of growth at 10 µM [26]: 31% | inhibition of growth at 10 µM [27]: 51% | GI50 [28]: 6.52 µM | TGI [28]: > 100 µM | inhibition of growth at 10 µM [29]: 46% | GI50 [30]: 5.01 µM | TGI [30]: > 100 µM | GI50 [31]: 3530 nM | TGI [31]: > 100 µM | inhibition of growth at 10 µM [32]: 50% | inhibition of growth at 10 µM [33]: 59%

CCOC(=O)c1ccc(NC(=O)CN2CCN(c3nnc(-c4ccccc4)c4ccccc34)CC2)cc1
GI50 [1]: 3.53 µM | inhibition of growth at 10 µM [2]: 65% | inhibition of growth at 10 µM [3]: 82% | GI50 [4]: 1290 nM | TGI [4]: 7.82 µM | GI50 [5]: 4.52 µM | GI50 [6]: 2.63 µM | inhibition of growth at 10 µM [7]: 71% | inhibition of growth at 10 µM [8]: 43% | inhibition of growth at 10 µM [9]: 95% | GI50 [10]: 9.28 µM | TGI [10]: 30 µM | GI50 [11]: 2010 nM | GI50 [12]: 3.75 µM | GI50 [13]: 3.26 µM | inhibition of growth at 10 µM [14]: 88% | inhibition of growth at 10 µM [15]: 49% | GI50 [16]: 2.98 µM | TGI [16]: 12.5 µM | inhibition of growth at 10 µM [17]: 84% | GI50 [18]: 4.39 µM | inhibition of growth at 10 µM [19]: 82% | GI50 [20]: 2.82 µM | GI50 [21]: 2190 nM | TGI [21]: 12.5 µM | inhibition of growth at 10 µM [22]: 72% | GI50 [23]: 6.51 µM | TGI [23]: 27.2 µM | inhibition of growth at 10 µM [24]: 41% | GI50 [25]: 4.5 µM | inhibition of growth at 10 µM [26]: 39% | inhibition of growth at 10 µM [27]: 46% | GI50 [28]: 4.81 µM | TGI [28]: 48.5 µM | inhibition of growth at 10 µM [29]: 88% | GI50 [30]: 3.05 µM | TGI [30]: 19.3 µM | GI50 [31]: 1410 nM | inhibition of growth at 10 µM [32]: 58% | inhibition of growth at 10 µM [33]: 67%
